What was measured:
[1] = Increase in neuronal survival in embryonic chick dorsal root ganglion sensory neurons at 10 uM to 0.1 nM after 48 hrs relative to BDNF
[2] = Increase in neuronal survival in embryonic chick dorsal root ganglion sensory neurons assessed as normalized neuronal survival response equivalent to 20% for BDNF after 48 hrs; assay type: functional, Gallus gallus, DRG neuron
How it was run: (§1)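 Primary embryonic chick DRG sensory neuron cultures. Peptides tested in log10 increments, with surviving neurons counted after 48 h. Triplicate well counts averaged and normalised between BDNF positive (100%) and negative (0%) controls. Data given as mean ± SEM, n = 3–4. pEC20BDNF is the negative log10 of the concentration giving 20% of the BDNF survival response.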

Plasma = experiment: (§2) Stability in mouse plasma assessed as degradation; assay type: ADME, cell-free
How it was run: (§3)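 Peptide (0.2 mg) incubated at 37 °C in single-mouse plasma diluted 50% in PBS, sampled over 24 h. Each aliquot put on ice, treated with lysine (1000 equiv) to displace protein binding, then MeCN to precipitate proteins, centrifuged at 4 °C and diluted for HPLC. Peak areas taken as ratio to 4-isopropylbenzyl alcohol internal standard, as % of t = 0; three experiments.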

[3] = Increase in neuronal survival in embryonic chick dorsal root ganglion sensory neurons at 10 uM to 0.1 nM after 48 hrs relative to BDNF; assay type: functional, Gallus gallus, DRG neuron; details: in the assay text read “at 100 uM” for “at 10 uM to 0.1 nM”
How it was run: as §1

[4] = Apparent permeability across apical to basolateral side in human Caco-2 cells at 200 uM after 150 mins; assay type: ADME, cell-based
How it was run: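 Caco-2 cells (passage 82–96) grown 24–25 days on polycarbonate Transwell supports (0.45 µm pore, 1.13 cm²). Basolateral samples taken every 30 min for 150 min with buffer replacement. Samples acetylated, lyophilised, redissolved in 2% TFA and centrifuged; bis-acetylated peptide quantified by LCMS. Papp given as mean ± SEM from 3–4 monolayers.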

[5] = Stability in mouse plasma assessed as half life at 0.2 mg; assay type: ADME, cell-free
How it was run: as §3

[6] = Increase in neuronal survival in embryonic chick dorsal root ganglion sensory neurons at 10 uM to 10 nM after 48 hrs relative to BDNF; assay type: functional, Gallus gallus, DRG neuron
How it was run: as §1

[7] = Increase in neuronal survival in embryonic chick dorsal root ganglion sensory neurons at 0.1 uM after 48 hrs relative to BDNF; assay type: functional, Gallus gallus, DRG neuron; details: in the assay text read “0.01 uM” for “0.1 uM”
How it was run: as §1

[8] = as §2; assay type: ADME, cell-free; details: read-out: Activity
How it was run: as §3

| Compound | Activity [1] [%] | Activity [2] | Activity (Plasma) | Activity [3] [%] | Papp A→B at 2.5 h, 200 µM [4] [×10⁻⁶ cm/s] | half-life [5] [min] | Activity [6] [%] | Activity [7] [%] | metabolised [8] [%] |
| --- | --- | --- | --- | --- | --- | --- | --- | --- | --- |
| C[C@@H]1NC(=O)[C@H]2CCCN2C(=O)[C@H](CCCNC(=N)N)NC(=O)[C@H](CCCCN)NC(=O)[C@H](CCCCN)NC1=O | 37.3 | 7.3 | Stable | 67.7 | 0.642 | > 1440 |  |  |  |
| CCCCC(=O)NCCCC[C@@H]1NC(=O)[C@H]2CCCN2C(=O)[C@H](CCCNC(=N)N)NC(=O)[C@H](CCCCN)NC(=O)[C@H](CCCCN)NC1=O |  | 7.7 |  |  | 0.929 |  | 39.4 |  |  |
| CCCCCCCCCCCCCCCC(=O)NCCCC[C@@H]1NC(=O)[C@H]2CCCN2C(=O)[C@H](CCCNC(=N)N)NC(=O)[C@H](CCCCN)NC(=O)[C@H](CCCCN)NC1=O |  | 9.1 |  |  |  |  | 49.4 | 28.4 |  |
| CCCCCCCC(=O)NCCCC[C@@H]1NC(=O)[C@H]2CCCN2C(=O)[C@H](CCCNC(=N)N)NC(=O)[C@H](CCCCN)NC(=O)[C@H](CCCCN)NC1=O |  | 7.5 |  |  | 0.922 | > 1440 | 38.7 |  | 20 |
| CCCC[C@@H]1NC(=O)[C@H]2CCCN2C(=O)[C@H](CCCNC(=N)N)NC(=O)[C@H](CCCCN)NC(=O)[C@H](CCCCN)NC1=O |  | 6.2 |  |  | 0.288 |  | 36.2 |  |  |
| N=C(N)NCCC[C@@H]1NC(=O)[C@H](CCCCN)NC(=O)[C@H](CCCCN)NC(=O)[C@H](CCCCN)NC(=O)[C@H]2CCCN2C1=O |  | 7.5 |  |  |  |  | 60.9 |  |  |
| N=C(N)NCCC[C@@H]1NC(=O)[C@H](CCCCN)NC(=O)[C@H](CCCCN)NC(=O)[C@H](Cc2ccccc2)NC(=O)[C@H]2CCCN2C1=O |  | 5.3 |  |  |  |  | 21.8 |  |  |

Source: ChEMBL document CHEMBL1154000, “Modified low molecular weight cyclic peptides as mimetics of BDNF with improved potency, proteolytic stability and transmembrane passage in vitro” (Bioorg Med Chem, 2009)
